Compound activity (PubChem BioAssay)
Hits are enriched below; roughly 3.1% of the tested compounds scored in any of these assays.
IMP-1 inh-1: blocks Pseudomonas aeruginosa IMP-1 metallo-beta-lactamase. AID 1556. inhibition, % at 5.6 µM. 0.45% of 290,000 active. purified IMP-1, nitrocefin hydrolysis, epi-absorbance fluorescence;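 active = inhibition above the mean plus 3 SD of all compounds in the same screening run, cut at about 4.5% in these data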;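 note: 0% = IMP-1 with DMSO and 100% = DMSO wells lacking enzyme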
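system = purified recombinant IMP-1 beta-lactamase | amount = 0.2 nM IMP-1, as dispensed | medium = HEPES buffer pH 7.1 with ZnSO4 and Brij 35 | times = 25 °C, 15 min preincubation, 25 min reaction | detection = plate fluorescence quenching by hydrolysis product, ex 480/em 530 nm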
VIM-2 inhibitor: blocks Pseudomonas aeruginosa VIM-2 metallo-beta-lactamase; 0.89% of 290,000 active; purified VIM-2, nitrocefin hydrolysis, epi-absorbance fluorescence; inhibition, % at 5.6 µM;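 active = inhibition above the mean of all tested compounds plus 3 SD, cutoff set per screening run, cut at about 7.5% in these data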;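 note: red hydrolysis product quenches plate fluorescence so inhibitors raise well fluorescence; 0% = enzyme with DMSO and 100% = DMSO without enzyme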
PHOSPHO1 block: blocks human PHOSPHO1 phosphatase activity; 1.1% of 290,000 active; AID 1565; Q8TCT1; inhibition, % at 13.3 µM; recombinant PHOSPHO1, absorbance phosphatase assay; in the data active = inhibition above about 60%
Target sequence (Q8TCT1 whole entry, looked up): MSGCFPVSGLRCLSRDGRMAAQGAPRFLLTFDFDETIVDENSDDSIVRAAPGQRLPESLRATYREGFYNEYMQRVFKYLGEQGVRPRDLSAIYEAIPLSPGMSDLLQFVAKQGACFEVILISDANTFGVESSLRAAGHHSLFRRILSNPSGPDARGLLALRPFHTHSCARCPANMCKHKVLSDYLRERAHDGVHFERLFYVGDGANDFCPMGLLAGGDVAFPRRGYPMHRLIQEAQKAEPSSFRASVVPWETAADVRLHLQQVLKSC
HCV core dimer: blocks dimerization of HCV core protein. inhibition, % at 5 µM. TR-FRET GST/Flag-core106 dimerization, 1536-well. 0.33% of 300,000 active;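 active = inhibition above the mean of all tested compounds plus 3 SD, set per screening campaign, cut at about 45% in these data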
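test system = GST/Flag-tagged HCV core106 proteins | probe or stimulus = Eu donor and XL665 acceptor anti-tag antibodies | times = compound-protein-antibody incubation 4 h at 22.5 °C | signal = TR-FRET, excitation 340 nm, emission 617 and 671 nm | measure = percent inhibition of core106 dimerization signal | controls = wells lacking GST-core106 and wells with excess unlabelled core106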
SUMO HTRF inh: SUMOylation inhibition; P63279; HTRF SUMOylation assay, SAE1/SAE2 + UBC9, in vitro; inhibition, % at 35 µM; 0.36% of 290,000 active; in the data active = inhibition above about 50%, passing the limit was not always enough
Target sequence (P63279 whole entry, looked up): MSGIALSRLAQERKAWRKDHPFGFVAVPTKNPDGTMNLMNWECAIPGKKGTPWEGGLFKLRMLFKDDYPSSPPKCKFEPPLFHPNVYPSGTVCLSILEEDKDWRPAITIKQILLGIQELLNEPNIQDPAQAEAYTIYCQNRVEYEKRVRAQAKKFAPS
HCV NS3 hel inh: HCV NS3 helicase inhibition | inhibition, % at 10.9 µM | NS3 helicase DNA unwinding, Cy5 molecular beacon fluorescence | 0.56% of 290,000 active | AID 1800;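 active = inhibition above the mean of all tested compounds plus 3 SD, set per campaign, cut at about 35% in these data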;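 note: 0% = DMSO wells and 100% = thioflavine S control wells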
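assay system = NS3 helicase fragment of HCV | buffer or medium = MOPS pH 6.5, MgCl2, DTT, Tween20, BSA | timing = 60 min unwinding reaction at 25 °C after ATP addition | signal = Cy5 beacon fluorescence read at start and 1 h | read-out basis = % inhibition of unwinding | control set = low DMSO, high thioflavine S at 110 µM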
IMP-1 inh-2: IMP-1 inhibition, counter-screen for VIM-2 inhibitors; purified IMP-1, nitrocefin hydrolysis, epi-absorbance fluorescence; inhibition, % at 5.6 µM; 1,300 tested, under 10 active; shares compounds with VIM-2 inhibitor; call rule not given here;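 note: 0% = enzyme with vehicle and 100% = vehicle without enzyme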
VIM-2 FRET ctr: VIM-2 FRET inhibition, artifact counter-screen. shares compounds with VIM-2 inhibitor. purified VIM-2, CCF2 FRET substrate hydrolysis. inhibition, % at 5.6 µM. 23% of 1,300 active. AID 1857;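 active = inhibition above the mean of all tested compounds plus 3 SD, cut at about 19% in these data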;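 note: 0% = VIM-2 plus DMSO and 100% = no enzyme wells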
TEM-1 counter-1: blocks E. coli TEM-1 beta-lactamase in VIM-2 selectivity screen. shares compounds with VIM-2 inhibitor. Purified TEM-1, nitrocefin hydrolysis, epi-absorbance fluorescence. inhibition, % at 5.6 µM. 3% of 1,300 active;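 active = inhibition above that campaign's mean inhibition plus 3 SD, cut at about 0.46% in these data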;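 note: 0% = TEM-1 with DMSO and 100% = TEM-1 with 100 µM potassium clavulanate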
Target sequence (P62593 whole entry, looked up): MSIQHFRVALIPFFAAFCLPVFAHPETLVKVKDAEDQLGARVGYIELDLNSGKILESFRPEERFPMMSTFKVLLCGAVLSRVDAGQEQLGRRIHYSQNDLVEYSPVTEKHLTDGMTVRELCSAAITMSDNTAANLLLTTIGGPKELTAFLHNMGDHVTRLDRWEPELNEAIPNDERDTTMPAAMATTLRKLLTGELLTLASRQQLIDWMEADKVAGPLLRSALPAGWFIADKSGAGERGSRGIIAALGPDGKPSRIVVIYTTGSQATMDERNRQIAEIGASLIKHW
VIM-2 confirm 2: confirmation of P. aeruginosa VIM-2 metallo-beta-lactamase inhibitors; shares compounds with VIM-2 inhibitor; purified VIM-2, nitrocefin hydrolysis, epi-absorbance; inhibition, % at 5.6 µM; 96% of 1,300 active; AID 2187;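 active = inhibition of the VIM-2 beta-lactamase enzyme above about 11% from the earlier first-round screen, limit read from the data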;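 note: 0% = VIM-2 with DMSO and 100% = buffer wells without enzyme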
VIM-2 inh confirm: VIM-2 inhibition, confirmation assay; AID 1860; purified VIM-2 enzyme, nitrocefin absorbance; 73% of 200 active; shares compounds with IMP-1 inh-1; inhibition, % at 5.6 µM; in the data active = inhibition above about 8%;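 note: 0% = enzyme with vehicle and 100% = no enzyme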
TEM-1 counter-2: blocks E. coli TEM-1 beta-lactamase, VIM-2 IMP-1 counter-screen; shares compounds with IMP-1 inh-1; nitrocefin absorbance inhibition; inhibition, % at 5.6 µM; 50% of 200 active; AID 2184; in the data active = inhibition above about 0.66%
IMP-1 inh conf: confirmation of P. aeruginosa IMP-1 metallo-beta-lactamase inhibitors; shares compounds with IMP-1 inh-1; purified IMP-1 enzyme, absorbance substrate hydrolysis; inhibition, % at 5.6 µM; 60% of 200 active; AID 2189; in the data active = inhibition above about 4.9%;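 note: 0% = enzyme with vehicle and 100% = vehicle without enzyme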
NS3 helicase cf: confirmation of Hepatitis C virus NS3 helicase inhibitors; 31% of 1,600 active; shares compounds with HCV NS3 hel inh; inhibition, % at 10.9 µM; NS3 helicase DNA unwinding, Cy5 molecular beacon fluorescence;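 active = inhibition above the mean of all tested compounds plus 3 SD, cutoff set per campaign, cut at about 36% in these data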
DNA FID counter: displaces DNA intercalator in HCV helicase counter-screen; shares compounds with HCV NS3 hel inh; inhibition, % at 7.9 µM; 4% of 1,600 active; DNA fluorescent intercalator displacement, fluorescence; in the data active = inhibition above about 37%;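 note: 0% = vehicle and 100% = reference compound; higher means more displacement of ethidium bromide from the DNA hairpin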
An asterisk follows results filed as active; . = no result shown.

SMILES	IMP-1 inh-1	VIM-2 inhibitor	PHOSPHO1 block	HCV core dimer	SUMO HTRF inh	HCV NS3 hel inh	VIM-2 inh confirm	TEM-1 counter-2	IMP-1 inh conf	others
COc1ccccc1-c1csc(-n2ncc(C#N)c2N)n1	22*	17*	32	30	8	-24	10*	-2	12*
Cc1ccc(-c2nc(CS(=O)CC(=O)NC3CCCCC3)c(C)o2)cc1 (stereo unspecified)	-4	-1	44	-3	6	5	.	.	.
CCOC(=O)N1C(=O)c2cc(OC)ccc2S1(=O)=O	38*	9.4*	40	-3	12	5	3	1.5*	5.3*
O=P(O)(O)c1cc(-c2ccccc2)oc1-c1ccccc1	22*	30*	33	2	-6	9	40*	-2	23*
O=C(O)CN1C(=O)/C(=C/c2ccccc2Cl)Oc2ccccc21	0	0	25	2	30	26	.	.	.
O=C1C2C(c3ccccc3)C=CC(c3ccccc3)C2C(=O)N1c1ccccn1 (stereo unspecified)	75*	26*	0	9	-3	7	12*	-5	37*
COC(=O)C1C(c2ccccc2)C=CC(c2ccccc2)C1C(=O)O (stereo unspecified)	61*	8.7*	3	1	23	4	3	-4	39*
Cc1c(Cc2ccccc2)c(=O)oc2c(C)c(OCC(=O)N3CCC(C(=O)O)CC3)ccc12	-3	0	24	5	21	1	.	.	.
CCOC(=O)Cn1c(-c2ccccn2)nc2ccccc21	-2	-4	-12	-1	29	-1	.	.	.
COCCCn1c(=NC(=O)c2ccccc2)c(C#N)cc2c(=O)n3cccc(C)c3nc21	8.5*	9.3*	-63	6	15	0	18*	32*	11*
Oc1c(Cl)cc(CN2CCCCC2)c2cccnc12	-2	15*	-14	-9	-21	37*	.	.	.	IMP-1 inh-2=-4;VIM-2 FRET ctr=4;TEM-1 counter-1=-6;VIM-2 confirm 2=17*;NS3 helicase cf=-8;DNA FID counter=7
O=C(NCc1ccccc1F)C1CCCN(S(=O)(=O)N2CCOCC2)C1 (stereo unspecified)	-3	-3	30	4	.	-6	.	.	.
COC(=O)C1=C(N)Oc2cc(C)n(CC3CCCO3)c(=O)c2C1c1ccccc1OC (stereo unspecified)	-2	-3	33	1	16	-5	.	.	.
O=C(O)c1cc(-n2[nH]c(=O)c3ccccc3c2=O)ccc1Cl	-3	-3	28	1	8	-8	.	.	.
CC(=O)c1cccc(OCc2cc(C(=O)NCc3nc(C)c(C)s3)no2)c1	-3	0	27	11	-6	-1	.	.	.
COc1cccc(-c2coc3c(C)c4oc(=O)c(CC(=O)O)c(C)c4cc23)c1	1	16*	48	2	25	44*	.	.	.	IMP-1 inh-2=2;VIM-2 FRET ctr=3;TEM-1 counter-1=-6;VIM-2 confirm 2=30*;NS3 helicase cf=59*;DNA FID counter=-10
C=CCn1nnnc1SCC(=O)Nc1cccc(C(F)(F)F)c1	-1	0	27	-2	8	-2	.	.	.
CNc1ccc2c3c(cccc13)C(=O)N(C)C2=O	44*	50*	-2	-36	30	-4	76*	87*	59*
O=C(CCN1C(=O)/C(=C/c2ccc(Cl)cc2)SC1=S)NCCCn1ccnc1	18*	18*	37	4	11	-33	28*	1.2*	32*
O=C(Nc1ccccc1OC(F)F)c1ccc(-n2cncn2)c([N+](=O)[O-])c1	.	.	.	-1	.	.	.	.	.
CCOC(=O)c1c2c3c(cccc3n(C)c1=O)C(=O)c1ccccc1-2	21*	15*	3	13	25	-59	20*	1.4*	7.9*
Cc1c(Br)c(O)c(Br)c(O)c1/C=N/n1c(-c2ccccc2)n[nH]c1=S	-2	19*	-20	-12	16	36*	.	.	.	IMP-1 inh-2=-3;VIM-2 FRET ctr=26*;TEM-1 counter-1=-7;VIM-2 confirm 2=27*;NS3 helicase cf=70*;DNA FID counter=-4
O=C1c2ccccc2-c2onc3ccc(NCCCn4ccnc4)c1c23	4.6*	55*	47	-97	-102	35	89*	69*	56*
Cc1nn2c(NCCN3CCOCC3)c3c(nc2c1-c1ccccc1)CCCC3	-1	-2	30	-3	-15	-6	.	.	.
Cn1nccc1C(=O)Nc1sc2c(c1C#N)CCCC2	0	0	20	1	-7	-2	.	.	.
SMILES	IMP-1 inh-1	VIM-2 inhibitor	PHOSPHO1 block	HCV core dimer	SUMO HTRF inh	HCV NS3 hel inh	VIM-2 inh confirm	TEM-1 counter-2	IMP-1 inh conf	others
O=C(CC1C(=O)NCCN1Cc1cccc(Oc2ccccc2)c1)NCCCn1cccn1 (stereo unspecified)	0	-1	58	1	0	3	.	.	.
O=C(Nc1ccc2oc(-c3ccccc3F)nc2c1)c1ccc([N+](=O)[O-])o1	41*	12*	33	.	48	2	8.5*	7.1*	24*
O=C(O)c1cccc(NC(=S)N/N=C/c2ccccc2OCc2ccc(Br)cc2)c1	0	73*	9	31	24	42*	.	.	.	IMP-1 inh-2=-3;VIM-2 FRET ctr=67*;TEM-1 counter-1=-10;VIM-2 confirm 2=35*;NS3 helicase cf=63*;DNA FID counter=4
CCN(CC)c1ccc2cc(-c3nc4ccccc4[nH]3)c(=O)oc2c1	18*	13*	7	-6	30	-3	61*	105*	59*
CC(=O)OCCn1c2nc(=O)[nH]c(=O)c-2nc2cc(C)c(C)cc21	10*	33*	-32	.	60*	-42	43*	112*	37*
CCc1cc(-c2n[nH]c(=S)n2N)n(C)n1	-5	-7	-76	2	-7	2	.	.	.
